From ChEMBL document CHEMBL1122990, “Cyclic melanotropins. 9. 7-D-Phenylalanine analogues of the active-site sequence” (J Med Chem, 1985)

How the values were obtained:
[1] = test system: lizara; test: Potency in the lizard (Anolis carolinensis) skin bioassay relative to alpha-MSH; format: functional
Method in brief: (§1)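 In vitro Anolis carolinensis skin bioassay scoring melanosome dispersion as skin darkening. Solutions were made by serial dilution from a 10⁻⁴ M stock. Potency was calculated along the linear portion of the dose-response curve and standardized to α-MSH = 1.00.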

[2] = test system: frog; test: Potency in the frog (Rana pipiens) skin bioassay relative to alpha-MSH; format: functional
Method in brief: as §1, with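 “Rana pipiens” for “Anolis carolinensis”, “stock. Responses are the mean ± SE of 6 or more skins.” for “stock.”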

Row | SMILES | Potency [1] | Potency [2]
1 | CC(=O)N[C@H]1CSSC[C@@H](C(N)=O)NC(=O)[C@H](Cc2c[nH]c3ccccc23)NC(=O)[C@H](CCCN=C(N)N)NC(=O)[C@@H](Cc2ccccc2)NC(=O)[C@H](Cc2c[nH]cn2)NC(=O)[C@H](CCC(=O)O)NC1=O | 0.5 | 0.75
2 | CC(=O)N[C@H]1CSSC[C@@H](C(=O)N[C@@H](CCCCN)C(N)=O)NC(=O)[C@H](Cc2c[nH]c3ccccc23)NC(=O)[C@H](CCCN=C(N)N)NC(=O)[C@H](Cc2ccccc2)NC(=O)[C@H](Cc2c[nH]cn2)NC(=O)[C@H](CCC(=O)O)NC1=O | 0.07 | 0.16
3 | CC(=O)N[C@H]1CSSC[C@@H](C(N)=O)NC(=O)[C@H](Cc2c[nH]c3ccccc23)NC(=O)[C@H](CCCN=C(N)N)NC(=O)[C@H](Cc2ccccc2)NC(=O)[C@H](Cc2c[nH]cn2)NC(=O)[C@H](CCC(=O)O)NC1=O | 0.003 | 0.06
4 | CC(=O)N[C@@H](CO)C(=O)N[C@@H](Cc1ccc(O)cc1)C(=O)N[C@@H](CO)C(=O)N[C@H]1CSSC[C@@H](C(=O)N[C@@H](CCCCN)C(=O)N2CCC[C@H]2C(=O)N[C@H](C(N)=O)C(C)C)NC(=O)[C@H](Cc2c[nH]c3ccccc23)NC(=O)[C@@H](CCCN=C(N)N)NC(=O)[C@H](Cc2ccccc2)NC(=O)[C@@H](Cc2c[nH]cn2)NC(=O)[C@H](CCC(=O)O)NC1=O | 2 | 10
5 | CC(=O)N[C@H]1CSSC[C@@H](C(=O)N[C@@H](CCCCN)C(N)=O)NC(=O)[C@H](Cc2c[nH]c3ccccc23)NC(=O)[C@H](CCCN=C(N)N)NC(=O)[C@@H](Cc2ccccc2)NC(=O)[C@H](Cc2c[nH]cn2)NC(=O)[C@H](CCC(=O)O)NC1=O | 3 | 2.5
